Experimental data published in ChEMBL document CHEMBL1126247, “Iodoaminopotentidine and related compounds: a new class of ligands with high affinity and selectivity for the histamine H2 receptor” (J Med Chem, 1992).

Experiments:
[1] = target: Histamine H2 receptor (Cavia porcellus) (UniProt P47747); test: Histamine H2 receptor antagonistic activity at concentrations of 0.03,0.1 and 0.3 uM on the isolated guinea pig right atrium.; format: functional, tissue-based; details: Cardiac atrium
[2] = target: Adrenergic receptor alpha-1 (Rattus norvegicus) (UniProt P15823+P23944+P43140); test: (§1) Alpha-1 adrenergic receptor antagonistic activity on the rat aorta determined by Schild plot.; format: functional, tissue-based
In short: (§2)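 Endothelium-denuded thoracic aortic rings from the same rats, mounted isometrically, resting force 20 mN. Equilibration 140 min with two primings of 0.1 μM (R)-phenylephrine. Cumulative (R)-phenylephrine (0.003-10 μM) curves recorded with 1 μM (±)-propranolol present.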

[3] = target: Serotonin 2 (5-HT2) receptor (Rattus norvegicus) (UniProt P30994+P08909+P14842); test: (§3) 5-hydroxytryptamine 2 receptor antagonistic activity on the rat tail artery determined by Schild plot.; format: functional, tissue-based
Serotonin 2 (5-HT2) receptor (Rattus norvegicus), sequence (P08909 whole entry, looked up): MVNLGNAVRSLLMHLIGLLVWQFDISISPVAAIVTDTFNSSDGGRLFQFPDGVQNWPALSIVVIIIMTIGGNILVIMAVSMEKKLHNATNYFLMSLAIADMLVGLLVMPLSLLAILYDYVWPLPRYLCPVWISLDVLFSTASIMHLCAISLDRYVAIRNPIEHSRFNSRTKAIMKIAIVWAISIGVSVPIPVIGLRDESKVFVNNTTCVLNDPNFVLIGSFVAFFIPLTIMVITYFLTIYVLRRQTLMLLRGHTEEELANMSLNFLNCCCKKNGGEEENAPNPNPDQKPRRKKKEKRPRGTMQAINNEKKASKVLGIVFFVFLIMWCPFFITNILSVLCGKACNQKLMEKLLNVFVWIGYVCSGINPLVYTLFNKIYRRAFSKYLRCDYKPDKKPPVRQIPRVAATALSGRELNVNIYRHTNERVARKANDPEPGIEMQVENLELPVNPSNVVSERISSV
Serotonin 2 (5-HT2) receptor (Rattus norvegicus), sequence (P14842 whole entry, looked up): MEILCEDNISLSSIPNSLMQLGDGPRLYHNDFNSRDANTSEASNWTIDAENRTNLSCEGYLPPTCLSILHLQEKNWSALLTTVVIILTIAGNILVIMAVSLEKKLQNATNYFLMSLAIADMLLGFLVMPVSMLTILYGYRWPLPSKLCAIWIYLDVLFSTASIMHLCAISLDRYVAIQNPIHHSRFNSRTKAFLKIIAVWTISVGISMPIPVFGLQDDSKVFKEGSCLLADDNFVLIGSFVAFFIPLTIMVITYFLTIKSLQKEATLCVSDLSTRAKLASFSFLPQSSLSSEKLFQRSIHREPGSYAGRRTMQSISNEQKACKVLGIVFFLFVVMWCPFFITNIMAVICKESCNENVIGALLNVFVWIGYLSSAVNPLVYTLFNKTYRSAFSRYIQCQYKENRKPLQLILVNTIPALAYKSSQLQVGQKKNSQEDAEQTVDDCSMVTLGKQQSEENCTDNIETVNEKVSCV
Serotonin 2 (5-HT2) receptor (Rattus norvegicus), sequence (P30994 whole entry, looked up): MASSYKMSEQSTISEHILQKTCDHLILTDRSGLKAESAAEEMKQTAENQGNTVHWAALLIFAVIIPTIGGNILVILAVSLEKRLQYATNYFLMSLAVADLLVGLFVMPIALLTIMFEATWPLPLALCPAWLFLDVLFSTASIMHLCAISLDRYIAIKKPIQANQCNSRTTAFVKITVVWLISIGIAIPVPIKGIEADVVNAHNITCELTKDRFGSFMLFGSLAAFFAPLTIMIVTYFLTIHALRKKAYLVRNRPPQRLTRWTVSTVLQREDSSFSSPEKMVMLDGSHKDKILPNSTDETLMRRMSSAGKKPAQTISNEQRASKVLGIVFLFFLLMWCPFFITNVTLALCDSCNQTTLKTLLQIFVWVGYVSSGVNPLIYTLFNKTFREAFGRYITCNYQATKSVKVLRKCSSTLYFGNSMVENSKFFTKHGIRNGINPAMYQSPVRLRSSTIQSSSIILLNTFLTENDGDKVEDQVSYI
In short: (§4)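 Endothelium-denuded ventral tail artery segments from male Wistar rats (280-350 g), resting force 5 mN, 120 min equilibration with one 1 μM 5-HT priming. Two to three cumulative 5-HT (0.01-10 μM) curves per preparation.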

[4] = target: Serotonin 2 (5-HT2) receptor (Rattus norvegicus, UniProt P30994+P08909+P14842); test: as §3; format: functional, tissue-based; in short: as §4
[5] = target: Beta-1 adrenergic receptor (Cavia porcellus) (UniProt B0FL73); test: Beta-1 Adrenergic receptor antagonistic activity at concentrations of 10 and 30 uM on the isolated guinea pig right atrium.; format: functional, tissue-based; details: Cardiac atrium
Beta-1 adrenergic receptor (Cavia porcellus), sequence (B0FL73 1-467): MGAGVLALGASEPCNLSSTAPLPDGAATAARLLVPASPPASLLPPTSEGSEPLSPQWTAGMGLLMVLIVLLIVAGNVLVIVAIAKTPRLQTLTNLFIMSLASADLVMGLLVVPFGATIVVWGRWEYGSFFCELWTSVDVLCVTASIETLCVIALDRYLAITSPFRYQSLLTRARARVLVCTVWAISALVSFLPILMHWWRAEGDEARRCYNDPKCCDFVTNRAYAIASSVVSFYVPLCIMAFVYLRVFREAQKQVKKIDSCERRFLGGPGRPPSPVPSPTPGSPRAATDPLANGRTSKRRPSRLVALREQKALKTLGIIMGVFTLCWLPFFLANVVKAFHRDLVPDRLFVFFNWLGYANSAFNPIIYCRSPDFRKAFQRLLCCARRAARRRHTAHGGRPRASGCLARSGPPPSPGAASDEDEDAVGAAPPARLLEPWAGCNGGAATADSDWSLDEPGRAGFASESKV
In short: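 Spontaneously beating guinea pig right atrium, isometric recording of chronotropic response. Cumulative isoprenaline (0.1-30 nM) curves as reference agonist. Incubation handled as in the H2 protocol. pK_B = -log[antagonist] + log(concentration ratio - 1).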

[6] = target: T1, Adrenergic receptor alpha-1 (Rattus norvegicus, UniProt P15823+P23944+P43140); test: as §1; format: functional, tissue-based; in short: as §2
T1 sequence (P15823 whole entry): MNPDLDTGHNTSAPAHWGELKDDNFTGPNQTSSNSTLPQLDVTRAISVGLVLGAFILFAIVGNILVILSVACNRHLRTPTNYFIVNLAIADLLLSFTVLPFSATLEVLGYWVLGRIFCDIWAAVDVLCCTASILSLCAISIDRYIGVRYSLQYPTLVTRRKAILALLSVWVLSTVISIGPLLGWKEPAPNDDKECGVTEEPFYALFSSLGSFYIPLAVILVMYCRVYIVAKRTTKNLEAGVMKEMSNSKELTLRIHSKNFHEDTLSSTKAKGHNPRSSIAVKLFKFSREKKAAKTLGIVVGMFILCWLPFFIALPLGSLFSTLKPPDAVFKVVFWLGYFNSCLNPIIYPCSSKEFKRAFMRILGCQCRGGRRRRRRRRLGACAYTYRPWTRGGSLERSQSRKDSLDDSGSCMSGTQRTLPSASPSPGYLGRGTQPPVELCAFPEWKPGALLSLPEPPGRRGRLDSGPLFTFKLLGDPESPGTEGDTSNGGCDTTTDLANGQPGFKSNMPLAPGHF
T1 sequence (P23944 whole entry): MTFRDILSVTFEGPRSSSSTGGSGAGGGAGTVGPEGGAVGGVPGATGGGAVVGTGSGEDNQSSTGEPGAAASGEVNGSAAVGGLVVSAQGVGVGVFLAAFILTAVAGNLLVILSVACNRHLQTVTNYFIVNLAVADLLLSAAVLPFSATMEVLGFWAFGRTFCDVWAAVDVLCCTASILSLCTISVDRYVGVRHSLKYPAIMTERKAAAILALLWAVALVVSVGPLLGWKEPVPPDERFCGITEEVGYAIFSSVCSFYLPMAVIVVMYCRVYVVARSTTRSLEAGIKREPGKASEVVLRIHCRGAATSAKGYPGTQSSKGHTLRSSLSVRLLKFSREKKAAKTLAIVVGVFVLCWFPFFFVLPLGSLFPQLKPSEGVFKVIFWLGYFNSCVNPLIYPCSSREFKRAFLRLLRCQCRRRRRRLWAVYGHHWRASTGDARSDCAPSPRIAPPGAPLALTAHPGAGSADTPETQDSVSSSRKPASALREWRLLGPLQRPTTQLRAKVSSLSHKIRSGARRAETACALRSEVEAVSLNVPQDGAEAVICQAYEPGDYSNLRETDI
T1 sequence (P43140 whole entry): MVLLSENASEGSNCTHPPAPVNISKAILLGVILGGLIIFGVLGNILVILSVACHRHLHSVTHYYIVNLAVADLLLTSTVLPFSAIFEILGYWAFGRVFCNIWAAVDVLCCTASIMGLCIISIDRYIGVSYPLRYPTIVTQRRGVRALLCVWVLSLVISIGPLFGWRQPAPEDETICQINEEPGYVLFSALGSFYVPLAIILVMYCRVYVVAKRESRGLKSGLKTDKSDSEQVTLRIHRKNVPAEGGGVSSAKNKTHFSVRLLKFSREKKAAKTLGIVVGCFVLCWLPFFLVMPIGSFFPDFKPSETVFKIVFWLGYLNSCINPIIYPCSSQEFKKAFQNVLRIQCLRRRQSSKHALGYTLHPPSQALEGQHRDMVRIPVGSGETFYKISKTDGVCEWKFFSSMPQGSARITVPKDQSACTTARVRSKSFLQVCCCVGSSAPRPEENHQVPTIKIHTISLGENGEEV

[7] = target: Histamine H2 receptor (Cavia porcellus) (UniProt P47747); test: Inhibition of the positive chronotropic response (histamine H2 receptor antagonism) of guinea pig right atrium relative to cimetidine.; format: functional, tissue-based; details: Cardiac atrium
[8] = target: Histamine H2 receptor (Cavia porcellus) (UniProt P47747); test: Histamine H2 receptor antagonistic activity on the isolated guinea pig right atrium determined by Schild plot.; format: functional, tissue-based; details: Cardiac atrium
[9] = target: Muscarinic acetylcholine receptor M3 (Cavia porcellus) (UniProt Q8VH26); test: muscarinic acetylcholine receptor M3 antagonistic activity at concentrations of 10 and 30 uM on the isolated guinea pig iluem.; format: functional
Muscarinic acetylcholine receptor M3 (Cavia porcellus), sequence (Q8VH26 1-587): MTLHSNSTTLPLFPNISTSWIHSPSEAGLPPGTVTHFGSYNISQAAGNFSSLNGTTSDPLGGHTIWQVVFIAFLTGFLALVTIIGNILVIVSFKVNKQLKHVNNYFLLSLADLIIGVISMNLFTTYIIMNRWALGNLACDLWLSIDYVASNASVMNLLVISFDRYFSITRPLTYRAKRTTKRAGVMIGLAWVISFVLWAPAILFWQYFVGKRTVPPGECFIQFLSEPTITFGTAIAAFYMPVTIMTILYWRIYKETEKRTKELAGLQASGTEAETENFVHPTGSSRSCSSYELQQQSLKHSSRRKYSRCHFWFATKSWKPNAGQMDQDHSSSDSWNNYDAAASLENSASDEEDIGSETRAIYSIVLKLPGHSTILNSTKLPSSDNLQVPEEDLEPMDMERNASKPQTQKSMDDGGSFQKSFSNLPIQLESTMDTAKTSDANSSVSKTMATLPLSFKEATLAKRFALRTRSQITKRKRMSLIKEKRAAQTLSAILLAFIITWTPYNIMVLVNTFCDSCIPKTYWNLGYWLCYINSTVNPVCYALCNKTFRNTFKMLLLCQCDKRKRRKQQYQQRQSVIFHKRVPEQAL
In short: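 Guinea pig proximal ileum, isotonic recording under a 10 mN load in gassed Tyrode's solution. Cumulative carbachol (3-300 nM) curves as reference agonist. Antagonist incubated 10 min. pK_B calculated from concentration ratio, or pA2 by Schild plot.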

[10] = target: Histamine H1 receptor (Cavia porcellus) (UniProt P31389); test: Histamine H1 receptor antagonistic activity at a concentration of 3 and 10 uM on the isolated guinea pig iluem.; format: functional
Histamine H1 receptor (Cavia porcellus), sequence (P31389 whole entry): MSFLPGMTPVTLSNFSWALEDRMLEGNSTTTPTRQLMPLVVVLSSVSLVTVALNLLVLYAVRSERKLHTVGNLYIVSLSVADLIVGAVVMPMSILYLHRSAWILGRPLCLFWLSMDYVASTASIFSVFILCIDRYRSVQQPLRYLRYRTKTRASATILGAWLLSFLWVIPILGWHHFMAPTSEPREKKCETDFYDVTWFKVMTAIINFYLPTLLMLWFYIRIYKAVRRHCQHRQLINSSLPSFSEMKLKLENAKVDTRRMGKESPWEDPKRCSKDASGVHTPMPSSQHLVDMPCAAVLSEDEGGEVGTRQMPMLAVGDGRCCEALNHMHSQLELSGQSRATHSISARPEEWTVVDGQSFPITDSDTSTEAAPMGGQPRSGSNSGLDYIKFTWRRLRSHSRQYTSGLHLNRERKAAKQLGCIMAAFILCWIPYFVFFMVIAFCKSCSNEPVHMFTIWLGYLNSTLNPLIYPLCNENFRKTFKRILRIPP
In short: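 Whole proximal guinea pig ileum segments in Tyrode's solution gassed with 95% O2/5% CO2, isotonic recording at 10 mN load. Cumulative histamine (0.01-3 μM) curves. Antagonist applied 10 min before the curve. pK_B from concentration ratio, or pA2 by Schild plot.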

Histamine H2 receptor (Cavia porcellus), sequence (P47747 whole entry): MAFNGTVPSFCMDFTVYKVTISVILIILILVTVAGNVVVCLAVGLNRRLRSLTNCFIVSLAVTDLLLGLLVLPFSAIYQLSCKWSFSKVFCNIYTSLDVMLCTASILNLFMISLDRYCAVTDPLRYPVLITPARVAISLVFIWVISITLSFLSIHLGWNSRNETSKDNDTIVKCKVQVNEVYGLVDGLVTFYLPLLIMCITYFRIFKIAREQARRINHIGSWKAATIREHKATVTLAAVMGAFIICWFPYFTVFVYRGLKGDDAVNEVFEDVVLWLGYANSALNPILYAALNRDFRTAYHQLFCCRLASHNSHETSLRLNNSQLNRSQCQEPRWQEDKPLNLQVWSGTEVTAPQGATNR

pKB [1]: 7.52
Slope [2]: 1.29
Slope [3]: 1.09
pA2 [4]: 6.06
pKB [5]: 4.77
pA2 [6]: 5.59
Relative potency [7]: 1440%
Slope [8]: 0.9
pKB [9]: 5.49
pKB [10]: 5.96
SMILES: N#CN/C(=N\CCNC(=O)c1ccc(N)c(I)c1)NCCCOc1cccc(CN2CCCCC2)c1
